Data set [1] deals with A549. The experiment in a line: Antiproliferative activity against human A549 cells assessed as cell growth inhibition measured after 72 hrs by MTT assay. The format is functional, cell-based. To be noted: A549, 72 h. In short, it runs like this: (§1)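 Cells seeded at 2.5 × 10^4 cells/well, allowed 24 h before dosing, then exposed to increasing concentrations (0.5% DMSO final) for 72 h at 37 °C, 5% CO2. MTT added at 1 mg/mL final in complete media for 2 h, formazan dissolved in DMSO, absorbance read at 570 nm. 6–8 repeats per treatment; IC50 from concentration–response fit.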
In general terms: Tetrazolium assays rely on reduction of a dye to a coloured formazan, in cell work by metabolically active cells.

The subject of the next data set is MDA-MB-231. The experiment in a line: Antiproliferative activity against human MDA-MB-231 cells assessed as cell growth inhibition measured after 72 hrs by MTT assay. In kind it is functional, cell-based. To be noted: MDA-MB-231, 72 h. The method, boiled down:
as §1

A short description of data set [2]: Metabolic stability in human liver microsomes assessed as compound remaining preincubated for 10 mins followed by NADPH addition measured after 60 mins by HPLC analysis. In kind it is ADME, Microsome. As to conditions: read-out: Stability. For orientation: Liver microsomes are vesicles of endoplasmic reticulum, rich in cytochrome P450 enzymes.
Data set [3] addresses T1, 26S proteasome non-ATPase regulatory subunit 10 (Homo sapiens) (UniProt O75832).
T1 sequence (whole entry): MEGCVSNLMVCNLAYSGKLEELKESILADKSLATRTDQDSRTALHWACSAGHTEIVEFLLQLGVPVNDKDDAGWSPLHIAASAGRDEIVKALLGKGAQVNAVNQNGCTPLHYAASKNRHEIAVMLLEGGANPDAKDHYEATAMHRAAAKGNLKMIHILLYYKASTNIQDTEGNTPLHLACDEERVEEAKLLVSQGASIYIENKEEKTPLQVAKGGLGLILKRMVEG
Nature of the data set: Binding affinity to gankyrin (unknown origin) assessed as change in melting temperature at 300 uM by SYPRO orange staining based thermal shift assay.

Data set [4] deals with T1, 26S proteasome non-ATPase regulatory subunit 10 (Homo sapiens). The experiment in a line: Binding affinity to gankyrin (unknown origin) expressed in Escherichia coli BL21 (DE3) expression system assessed as decrease in thermal denaturation at 1.5 uM measured at 5 to 90 degreeC by circular dichroism spectropolarimeter analysis. In short, it runs like this: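 Recombinant His-tagged gankyrin expressed in E. coli BL21(DE3) Codon+RIL (IPTG 1 mM, 25 °C, ~5 h) and purified by Ni2+-IMAC. Thermal denaturation followed by CD at 217 nm over 5–90 °C with compound at 1.5 μM.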

Data set [5] shares this target. The experiment in a line: Binding affinity to gankyrin (unknown origin) expressed in Escherichia coli BL21 (DE3) expression system assessed as formation of white precipitation of the compound at 1.5 uM.
A short description of data set [6]: Cytotoxicity against HEK293 cells assessed as cell growth inhibition measured after 72 hrs by MTT assay. In kind it is toxicity, cell-based. To be noted: human. The method, boiled down:
as §1

The test system of data set [7] is A549. Nature of the data set: Inhibition of gankyrin-proteasome protein-protein interaction in human A549 cells assessed as increase in p53 level at 0.12 to 1 uM measured after 48 hrs by Western blotting analysis. In kind it is cell-based. To be noted: dose 0.12-1 µM. In short, it runs like this:
(§2)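 Cells in 10 cm dishes treated with varying concentrations (0.5% DMSO final) or DMSO only for 48 h. Lysed in RIPA with protease/phosphatase inhibitors on ice for 60 min. 15 μg protein resolved under reducing conditions, transferred to PVDF, and probed for p53, phospho-p53 S6/S15, Rb, gankyrin and cyclophilin. Detection by HRP-secondary ECL.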
(Immunoblotting shows a protein as a band on a membrane.)

The subject of data set [8] is A549. The experiment in a line: Inhibition of gankyrin-proteasome protein-protein interaction in human A549 cells assessed as increase in Rb level at 0.12 to 1 uM measured after 48 hrs by Western blotting analysis. The format is cell-based. To be noted: dose 0.12-1 µM. The method, boiled down: as §2
Data set [9] deals with A549. Nature of the data set: Inhibition of gankyrin-proteasome protein-protein interaction in human A549 cells assessed as increase in phosphorylated p53 level at serine 6 residue at 0.04 to 0.33 uM measured after 48 hrs by Western blotting analysis. In kind it is cell-based. To be noted: dose 0.04-0.33 µM. The method, boiled down:
as §2

Data set [10] deals with A549. Nature of the data set: Inhibition of gankyrin-proteasome protein-protein interaction in human A549 cells assessed as increase in phosphorylated p53 level at serine 6 residue at 0.60 to 5 uM measured after 48 hrs by Western blotting analysis. In kind it is cell-based. As to conditions: dose 0.6-5 µM. In short, it runs like this: as §2
The subject of data set [11] is A549. Nature of the data set: Inhibition of gankyrin-proteasome protein-protein interaction in human A549 cells assessed as increase in phosphorylated p53 level at serine 6 residue at 0.12 to 1 uM measured after 48 hrs by Western blotting analysis. As to conditions: dose 0.12-1 µM. The format is cell-based. In short, it runs like this:
as §2

In data set [12] the test system is A549. The experiment in a line: Antitumor activity in human A549 cells cultured as 3D spheroids assessed as fold decrease in spheroid volume at 0.5 uM measured up to 15 days by inverted microscopic analysis. The format is functional. As to conditions: time <= 15 day. The method, boiled down: (§3)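 Spheroids formed from 2000 cells/well in ultra-low attachment U-bottom wells over 3 days, then given a single dose on day 3. Half the media was replenished every 3 days. Transmitted-light images were taken through day 15, and spheroid volume was computed from images and expressed as fold-difference. Mean ± SD, n = 8; unpaired t-test.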

For data set [13], the system named is A549. The experiment in a line: Antitumor activity in human A549 cells cultured as 3D spheroids assessed as fold decrease in spheroid volume at 1 uM measured up to 15 days by inverted microscopic analysis. As to conditions: time <= 15 day. The format is functional. The method, boiled down: as §3
The subject of data set [14] is A549. The experiment in a line: Antitumor activity against human A549 cells tumor spheroids assessed as decrease in live cells by measuring green fluorescence intensity measured at 15 days by calcein AM staining based fluorescence microscopic analysis. In kind it is functional, cell-based. To be noted: dose 0.15-5 µM, time 15.0 day, DDE = dose-dependent effect. The method, boiled down: (§4)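 Live/dead staining of 3D spheroids at day 15 after single-dose treatment: media replaced by kit reagent with calcein AM (live, green) and EthD-III (dead, red), 30 min in dark at room temperature, imaged at 4X by fluorescence microscopy. Mean ± SD, n = 4; unpaired Student's t-test.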

The subject of data set [15] is A549. Nature of the data set: Antitumor activity against human A549 cells tumor spheroids assessed as increase in dead cells by measuring red fluorescence intensity measured at 15 days by EthD-III staining based fluorescence microscopic analysis. In kind it is functional, cell-based. As to conditions: dose 0.15-5 µM, time 15.0 day, DDE = dose-dependent effect. The method, boiled down:
as §4

Data set [16] concerns A549. The experiment in a line: Colony formation in human A549 cells at 1 uM incubated for 48 hrs followed by replacement of fresh media every alternative day measured after 7 days by crystal violet staining based clonogenic assay relative to control. To be noted: A549, 48 h.
The test system of data set [17] is A549. The experiment in a line: Inhibition of colony formation in human A549 cells at 0.5 uM incubated for 48 hrs followed by replacement of fresh media every alternative day measured after 7 days by crystal violet staining based clonogenic assay relative to control; values are per cent of control. As to conditions: A549, 48 h.

The source made the active and inactive calls. The calls are words filed in the database; no cut-off is given here.

Take `FC(F)(F)c1ccc(-c2cn(CCCC(=S)Nc3ccc(-c4ccccc4)cc3)nn2)cc1`: the figures for the IC50 with A549 [1] and in the data set on MDA-MB-231 were 1 µM and more than 100 µM, respectively. For the same compound, the remaining at 1 h in data set [2] was found to be 80%. Besides, the outcome (in data set [3]; in data set [4]; in data set [5]; in the data set on A549 [7]; in the data set with A549 [8]; in the data set on A549 [9]) was Active. Further, the result in the data set with A549 [10] and in the data set with A549 [11] was Active. Further, in data set [6], the IC50 (commonly the concentration that gives 50% inhibition) at 72 h was more than 100 µM. The “fold change (FC)” value worked out at 3.8 in the data set with A549 [12] and 4 in the data set with A549 [13]. Besides, the Activity entry with A549 [14] and in the data set on A549 [15] was “Dde” throughout. In the data set on A549 [16], the growth, % of control at 1 µM was found to be 61.4%. In addition, the growth, % of control at 0.5 µM with A549 [17] was found to be 83.8%.

The values are drawn from ChEMBL document CHEMBL5120910, “Small-Molecule Gankyrin Inhibition as a Therapeutic Strategy for Breast and Lung Cancer” (J Med Chem, 2022).
